In ChEMBL document CHEMBL3046679, “Design, synthesis, and biological activities of arylmethylamine substituted chlorotriazine and methylthiotriazine compounds” (J Agric Food Chem, 2011):
Active and inactive are the calls of the source.

Tests used:
Puccinia triticina [1] = experiment: Fungicidal activity against Puccinia triticina assessed as inhibition of disease development in compound treated leaf pieces at 200 ppm relative to untreated control (wheat-curative); type: functional
Procedure, shortened: (§1)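 Curative wheat leaf-piece test against Puccinia triticina. Leaf pieces inoculated with spores first, then treated with formulated compound at 200, 60 or 20 ppm. Disease scored 3–9 days after inoculation as percent inhibition versus untreated controls. Values are the mean across replicates.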

Puccinia triticina [2] = experiment: Fungicidal activity against Puccinia triticina assessed as inhibition of disease development in compound treated leaf pieces at 200 ppm relative to untreated control (wheat-preventative); type: functional
Procedure, shortened: (§2)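 Preventative leaf-piece test on host tissue (tomato, vine, wheat or barley). Formulated compound applied at 200, 60 and 20 ppm before spore inoculation. Disease scored 3–9 days after inoculation, depending on the pathogen, as percent inhibition of disease development versus untreated controls. Values are the mean across replicates.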

[3] = test system: Blumeria graminis f. sp. tritici; experiment: Fungicidal activity against Blumeria graminis f. sp. tritici assessed as inhibition of disease development in compound treated leaf pieces at 200 ppm relative to untreated control (wheat-preventative); type: functional
Plasmopara viticola [4] = experiment: Fungicidal activity against Plasmopara viticola assessed as inhibition of disease development in compound treated leaf pieces at 200 ppm relative to untreated control (grapevine-preventative); type: functional; procedure, shortened: as §2
Phytophthora infestans [5] = experiment: Fungicidal activity against Phytophthora infestans assessed as inhibition of disease development in compound treated leaf pieces at 200 ppm relative to untreated control (tomato-preventative); type: functional; procedure, shortened: as §2
Phytophthora infestans [6] = experiment: Fungicidal activity against Phytophthora infestans assessed as inhibition of mycelia growth at 200 ppm; type: functional, organism-based
Zymoseptoria tritici = experiment: Fungicidal activity against Zymoseptoria tritici assessed as inhibition of mycelia growth at 100 ppm; type: functional, organism-based
Botrytis cinerea = experiment: Fungicidal activity against Botryotinia fuckeliana assessed as inhibition of mycelia growth at 2 ppm; type: functional, organism-based
Procedure, shortened: (§3)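 Mycelial growth test in 96-well plates: compound incorporated into artificial growth medium at 2 ppm, two replicates per rate. Each well scored 99 for complete, 55 for partial or 0 for no inhibition. Values are the mean across replicates; azoxystrobin and prochloraz used as positive controls.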

Fusarium graminearum = experiment: Fungicidal activity against Fusarium graminearum assessed as inhibition of mycelia growth at 2 ppm; type: functional, organism-based; procedure, shortened: as §3
Alternaria solani [7] = experiment: Fungicidal activity against Alternaria solani assessed as inhibition of mycelia growth at 2 ppm; type: functional, organism-based; procedure, shortened: as §3
Pythium dissimile = experiment: Fungicidal activity against Pythium dissimile assessed as inhibition of mycelia growth at 2 ppm; type: functional, organism-based; procedure, shortened: as §3
Digitaria sanguinalis [8] = experiment: Herbicidal activity against Digitaria sanguinalis (hairy crabgrass) assessed as growth inhibition at 1 kg/ha preemergence treatment by glasshouse test; type: functional; settings: pre-emergence, read-out: GI
Procedure, shortened: (§4)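 Glasshouse screen with pre- or postemergence application at 1.0 kg/ha. Result given as percent inhibition of plant growth; norflurazon and glyphosate used as controls.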

Stellaria media [9] = experiment: Herbicidal activity against Stellaria media assessed as growth inhibition at 1 kg/ha preemergence treatment by glasshouse test; type: functional; settings: pre-emergence, read-out: GI; procedure, shortened: as §4
Lolium perenne [10] = experiment: Herbicidal activity against Lolium perenne (perennial ryegrass) assessed as growth inhibition at 1 kg/ha preemergence treatment by glasshouse test; type: functional; settings: pre-emergence, read-out: GI; procedure, shortened: as §4
Amaranthus retroflexus [11] = experiment: Herbicidal activity against Amaranthus retroflexus assessed as growth inhibition at 1 kg/ha preemergence treatment by glasshouse test; type: functional; settings: pre-emergence, read-out: GI; procedure, shortened: as §4
Digitaria sanguinalis [12] = experiment: Herbicidal activity against Digitaria sanguinalis (hairy crabgrass) assessed as growth inhibition at 1 kg/ha postemergence treatment by glasshouse test; type: functional; settings: post-emergence, read-out: GI; procedure, shortened: as §4
Stellaria media [13] = experiment: Herbicidal activity against Stellaria media assessed as growth inhibition at 1 kg/ha postemergence treatment by glasshouse test; type: functional; settings: post-emergence, read-out: GI; procedure, shortened: as §4
Lolium perenne [14] = experiment: Herbicidal activity against Lolium perenne (perennial ryegrass) assessed as growth inhibition at 1 kg/ha postemergence treatment by glasshouse test; type: functional; settings: post-emergence, read-out: GI; procedure, shortened: as §4
Amaranthus retroflexus [15] = experiment: Herbicidal activity against Amaranthus retroflexus assessed as growth inhibition at 1 kg/ha postemergence treatment by glasshouse test; type: functional; settings: post-emergence, read-out: GI; procedure, shortened: as §4
Poa annua = experiment: Herbicidal activity against Poa annua assessed as growth inhibition at 32 ppm by 96-well plate test; type: functional; settings: read-out: GI
Procedure, shortened: (§5)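 96-well plate herbicide screen: Arabidopsis thaliana at 10 ppm and Poa annua at 32 ppm, two replicates. Plates incubated seven days in a controlled-environment cabinet. Each replicate scored 0 (no visible effect) or 99 (herbicidal effect); values are the mean of the two. Atrazine used as reference.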

Arabidopsis thaliana = experiment: Herbicidal activity against Arabidopsis thaliana assessed as growth inhibition at 10 ppm by 96-well plate test; type: functional; settings: read-out: GI; procedure, shortened: as §5
Echinochloa crus-galli [16] = experiment: Herbicidal activity against Echinochloa crus-galli (barnyard grass) at 1.5 kg/ha postemergence treatment measured after 10 days by glasshouse test; type: functional; settings: post-emergence, 240 h
Procedure, shortened: (§6)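 Glasshouse pre/postemergence test, each treatment in triplicate. Above-ground fresh weight measured 10 days after treatment. Result expressed as percent inhibition versus control, from 0 (no control) to 100 (complete control); glyphosate used as positive control.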

Brassica napus [17] = experiment: Herbicidal activity against Brassica napus (oilseed rape) at 1.5 kg/ha postemergence treatment measured after 10 days by glasshouse test; type: functional; settings: post-emergence, 240 h; procedure, shortened: as §6
Echinochloa crus-galli [18] = experiment: Herbicidal activity against Echinochloa crus-galli (barnyard grass) at 1.5 kg/ha preemergence treatment measured after 10 days by glasshouse test; type: functional; settings: pre-emergence, 240 h; procedure, shortened: as §6
Brassica napus [19] = experiment: Herbicidal activity against Brassica napus (oilseed rape) at 1.5 kg/ha preemergence treatment measured after 10 days by glasshouse test; type: functional; settings: pre-emergence, 240 h; procedure, shortened: as §6
Alternaria solani [20] = experiment: Fungicidal activity against Alternaria solani assessed as inhibition of disease development in compound treated leaf pieces at 20 ppm relative to untreated control (tomato-preventative); type: functional; procedure, shortened: as §2
Pyrenophora teres [21] = experiment: Fungicidal activity against Pyrenophora teres assessed as inhibition of disease development in compound treated leaf pieces at 20 ppm relative to untreated control (barley-preventative); type: functional; procedure, shortened: as §2
Parastagonospora nodorum = experiment: Fungicidal activity against Phaeosphaeria nodorum assessed as inhibition of disease development in compound treated leaf pieces at 20 ppm relative to untreated control (wheat preventative); type: functional; procedure, shortened: as §2
Puccinia triticina [22] = experiment: Fungicidal activity against Puccinia triticina assessed as inhibition of disease development in compound treated leaf pieces at 20 ppm relative to untreated control (wheat-curative); type: functional; procedure, shortened: as §1
Puccinia triticina [23] = experiment: Fungicidal activity against Puccinia triticina assessed as inhibition of disease development in compound treated leaf pieces at 20 ppm relative to untreated control (wheat-preventative); type: functional; procedure, shortened: as §2
[24] = test system: Blumeria graminis f. sp. tritici; experiment: Fungicidal activity against Blumeria graminis f. sp. tritici assessed as inhibition of disease development in compound treated leaf pieces at 20 ppm relative to untreated control (wheat-preventative); type: functional
Plasmopara viticola [25] = experiment: Fungicidal activity against Plasmopara viticola assessed as inhibition of disease development in compound treated leaf pieces at 20 ppm relative to untreated control (grapevine-preventative); type: functional; procedure, shortened: as §2
Phytophthora infestans [26] = experiment: Fungicidal activity against Phytophthora infestans assessed as inhibition of disease development in compound treated leaf pieces at 20 ppm relative to untreated control (tomato-preventative); type: functional; procedure, shortened: as §2
Alternaria solani [27] = experiment: Fungicidal activity against Alternaria solani assessed as inhibition of disease development in compound treated leaf pieces at 60 ppm relative to untreated control (tomato-preventative); type: functional; procedure, shortened: as §2
Pyrenophora teres [28] = experiment: Fungicidal activity against Pyrenophora teres assessed as inhibition of disease development in compound treated leaf pieces at 60 ppm relative to untreated control (barley-preventative); type: functional; procedure, shortened: as §2
Puccinia triticina [29] = experiment: Fungicidal activity against Puccinia triticina assessed as inhibition of disease development in compound treated leaf pieces at 60 ppm relative to untreated control (wheat-curative); type: functional; procedure, shortened: as §1
Puccinia triticina [30] = experiment: Fungicidal activity against Puccinia triticina assessed as inhibition of disease development in compound treated leaf pieces at 60 ppm relative to untreated control (wheat-preventative); type: functional; procedure, shortened: as §2
[31] = test system: Blumeria graminis f. sp. tritici; experiment: Fungicidal activity against Blumeria graminis f. sp. tritici assessed as inhibition of disease development in compound treated leaf pieces at 60 ppm relative to untreated control (wheat-preventative); type: functional
Plasmopara viticola [32] = experiment: Fungicidal activity against Plasmopara viticola assessed as inhibition of disease development in compound treated leaf pieces at 60 ppm relative to untreated control (grapevine-preventative); type: functional; procedure, shortened: as §2
Phytophthora infestans [33] = experiment: Fungicidal activity against Phytophthora infestans assessed as inhibition of disease development in compound treated leaf pieces at 60 ppm relative to untreated control (tomato-preventative); type: functional; procedure, shortened: as §2
Alternaria solani [34] = experiment: Fungicidal activity against Alternaria solani assessed as inhibition of disease development in compound treated leaf pieces at 200 ppm relative to untreated control (tomato-preventative); type: functional; procedure, shortened: as §2
Pyrenophora teres [35] = experiment: Fungicidal activity against Pyrenophora teres assessed as inhibition of disease development in compound treated leaf pieces at 200 ppm relative to untreated control (barley-preventative); type: functional; procedure, shortened: as §2
Triticum aestivum [36] = experiment: Phytotoxicity against Triticum aestivum (wheat) plant at 60 ppm; type: organism-based; settings: in vivo
Triticum aestivum [37] = experiment: Phytotoxicity against Triticum aestivum (wheat) plant at 200 ppm; type: organism-based; settings: in vivo
Heliothis virescens = experiment: Insecticidal activity against Lepidoptera Heliothis virescens (tobacco budworm) assessed as mortality at 1000 ppm by leaf-disk assay; type: functional, organism-based
Procedure, shortened: (§7)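 Leaf-disk assay at 1000 ppm, three replicates. Plates kept 5–9 days in controlled-environment cabinets. Mortality judged against untreated wells: 99 for significant mortality, 0 otherwise. Values are the mean of three; thiamethoxam and indoxacarb used as positive controls.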

Aphididae = experiment: Insecticidal activity against Aphididae (aphids) assessed as mortality at 1000 ppm by leaf-disk assay; type: functional, organism-based; procedure, shortened: as §7

CC(C)Nc1nc(Cl)nc(NCc2ccc(Cl)nc2)n1
70%: inhibition of growth at 1000 g/ha (Lolium perenne [10]) | inhibition at 60 ppm (Puccinia triticina [30])
Toxic: Activity (Triticum aestivum [36]) | Activity (Triticum aestivum [37])
99%: inhibition of growth at 10 ppm (Arabidopsis thaliana)
80%: inhibition of growth at 1000 g/ha (Stellaria media [9]) | inhibition of growth at 1000 g/ha (Lolium perenne [14])
68.6%: inhibition at 1500 g/ha (Echinochloa crus-galli [16])
inactive: inhibition (Phytophthora infestans [6]) | inhibition (Botrytis cinerea) | inhibition (Fusarium graminearum) | inhibition (Alternaria solani [7]) | inhibition (Pythium dissimile) | mortality (Heliothis virescens) | mortality (Aphididae)
0%: inhibition at 200 ppm (Plasmopara viticola [4]) | inhibition at 200 ppm (Phytophthora infestans [5]) | inhibition of growth at 1000 g/ha (Digitaria sanguinalis [8]) | inhibition of growth at 1000 g/ha (Digitaria sanguinalis [12]) | inhibition of growth at 32 ppm (Poa annua) | inhibition at 20 ppm (Alternaria solani [20]) | inhibition at 20 ppm (Pyrenophora teres [21]) | inhibition at 20 ppm (Parastagonospora nodorum) | inhibition at 20 ppm (Puccinia triticina [23]) | inhibition at 20 ppm [24] | inhibition at 20 ppm (Plasmopara viticola [25]) | inhibition at 20 ppm (Phytophthora infestans [26]) | inhibition at 60 ppm (Alternaria solani [27]) | inhibition at 60 ppm (Pyrenophora teres [28]) | inhibition at 60 ppm [31] | inhibition at 60 ppm (Plasmopara viticola [32]) | inhibition at 60 ppm (Phytophthora infestans [33]) | inhibition at 200 ppm (Alternaria solani [34]) | inhibition at 200 ppm (Pyrenophora teres [35])
68.9%: inhibition at 1500 g/ha (Echinochloa crus-galli [18])
90%: inhibition at 200 ppm [3]
active: inhibition (Zymoseptoria tritici)
100%: inhibition at 200 ppm (Puccinia triticina [1]) | inhibition at 200 ppm (Puccinia triticina [2]) | inhibition of growth at 1000 g/ha (Amaranthus retroflexus [11]) | inhibition of growth at 1000 g/ha (Stellaria media [13]) | inhibition of growth at 1000 g/ha (Amaranthus retroflexus [15]) | inhibition at 1500 g/ha (Brassica napus [17]) | inhibition at 1500 g/ha (Brassica napus [19]) | inhibition at 20 ppm (Puccinia triticina [22]) | inhibition at 60 ppm (Puccinia triticina [29])
